Test system: Fibroblast
Experiment: Multiplex assay against human fibroblast
Format: toxicity, cell-based
In short: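 Per cents of healthy-nucleus cells form the tubulin, mitochondrial-mass and membrane-permeability phenotype values. Live cells were stained at seeding with Hoechst33342, BioTracker Green Microtubule Cytoskeleton Dye, MitoTracker Red and Annexin V Alexa Fluor 680. After compound addition they were imaged on a CQ1 microscope at 37°C and 5% CO2, and CellPathfinder machine-learning gating split them into Hoechst high-intensity objects or normal cells, normal cells into healthy, pyknosed or fragmented nuclei, and pyknosed cells into mitotic or apoptotic.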

[1] = 12 h, 1 µM, compound concentration 1 uM, replicate 1
[2] = 12 h, 1 µM, compound concentration 1 uM, replicate 2
[3] = 12 h, 10 µM, compound concentration 10 uM, replicate 1
[4] = 12 h, 10 µM, compound concentration 10 uM, replicate 2
[5] = 24 h, 1 µM, compound concentration 1 uM, replicate 1
[6] = 24 h, 1 µM, compound concentration 1 uM, replicate 2
[7] = 24 h, 10 µM, compound concentration 10 uM, replicate 1
[8] = 24 h, 10 µM, compound concentration 10 uM, replicate 2
[9] = 48 h, 1 µM, compound concentration 1 uM, replicate 1
[10] = 48 h, 1 µM, compound concentration 1 uM, replicate 2
[11] = 48 h, 10 µM, compound concentration 10 uM, replicate 1
[12] = 48 h, 10 µM, compound concentration 10 uM, replicate 2

Cc1cc(=O)n(C)c2cc(N3C(=O)CC[C@H](NS(=O)(=O)CC(C)C)[C@H]3c3ccc(Cl)cc3)ccc12
Population Apoptotic (%) [1]: 31% | Population Fragmented Nuclei (%) [1]: 16% | Population Healthy Nuclei (%) [1]: 56% | Population Hoechst High Intensity Objects (%) [1]: 2% | Population Membrane Permeable-Phenotype (%) [1]: 0% | Population Mitochondria Different-Phenotype (%) [1]: 4% | Population Mitotic Cells (%) [1]: 68% | Population Normal (%) [1]: 97% | Population Pyknosed Nuclei (%) [1]: 26% | Population Tubulin-Different-Phenotype (%) [1]: 34% | Total Cell Count [1]: 135 | Population Apoptotic (%) [2]: 38% | Population Fragmented Nuclei (%) [2]: 20% | Population Healthy Nuclei (%) [2]: 38% | Population Hoechst High Intensity Objects (%) [2]: 10% | Population Membrane Permeable-Phenotype (%) [2]: 8% | Population Mitotic Cells (%) [2]: 62% | Population Normal (%) [2]: 89% | Population Pyknosed Nuclei (%) [2]: 40% | Population Tubulin-Different-Phenotype (%) [2]: 61% | Total Cell Count [2]: 137 | Population Apoptotic (%) [3]: 41% | Population Fragmented Nuclei (%) [3]: 11% | Population Healthy Nuclei (%) [3]: 40% | Population Hoechst High Intensity Objects (%) [3]: 3% | Population Membrane Permeable-Phenotype (%) [3]: 1% | Population Mitochondria Different-Phenotype (%) [3]: 8% | Population Mitotic Cells (%) [3]: 58% | Population Normal (%) [3]: 96% | Population Pyknosed Nuclei (%) [3]: 48% | Population Tubulin-Different-Phenotype (%) [3]: 86% | Total Cell Count [3]: 149 | Population Apoptotic (%) [4]: 18% | Population Fragmented Nuclei (%) [4]: 26% | Population Healthy Nuclei (%) [4]: 31% | Population Hoechst High Intensity Objects (%) [4]: 11% | Population Membrane Permeable-Phenotype (%) [4]: 8% | Population Mitotic Cells (%) [4]: 82% | Population Normal (%) [4]: 88% | Population Pyknosed Nuclei (%) [4]: 42% | Population Tubulin-Different-Phenotype (%) [4]: 94% | Total Cell Count [4]: 133 | Population Apoptotic (%) [5]: 34% | Population Fragmented Nuclei (%) [5]: 18% | Population Healthy Nuclei (%) [5]: 62% | Population Hoechst High Intensity Objects (%) [5]: 2% | Population Membrane Permeable-Phenotype (%) [5]: 1% | Population Mitochondria Different-Phenotype (%) [5]: 4% | Population Mitotic Cells (%) [5]: 65% | Population Normal (%) [5]: 97% | Population Pyknosed Nuclei (%) [5]: 18% | Population Tubulin-Different-Phenotype (%) [5]: 24% | Total Cell Count [5]: 140 | Population Apoptotic (%) [6]: 50% | Population Fragmented Nuclei (%) [6]: 26% | Population Healthy Nuclei (%) [6]: 44% | Population Hoechst High Intensity Objects (%) [6]: 10% | Population Membrane Permeable-Phenotype (%) [6]: 13% | Population Mitochondria Different-Phenotype (%) [6]: 5% | Population Mitotic Cells (%) [6]: 50% | Population Normal (%) [6]: 89% | Population Pyknosed Nuclei (%) [6]: 29% | Population Tubulin-Different-Phenotype (%) [6]: 70% | Total Cell Count [6]: 128 | Population Apoptotic (%) [7]: 43% | Population Fragmented Nuclei (%) [7]: 14% | Population Healthy Nuclei (%) [7]: 46% | Population Hoechst High Intensity Objects (%) [7]: 10% | Population Membrane Permeable-Phenotype (%) [7]: 0% | Population Mitochondria Different-Phenotype (%) [7]: 19% | Population Mitotic Cells (%) [7]: 56% | Population Normal (%) [7]: 90% | Population Pyknosed Nuclei (%) [7]: 39% | Population Tubulin-Different-Phenotype (%) [7]: 88% | Total Cell Count [7]: 150 | Population Apoptotic (%) [8]: 42% | Population Fragmented Nuclei (%) [8]: 28% | Population Healthy Nuclei (%) [8]: 26% | Population Hoechst High Intensity Objects (%) [8]: 8% | Population Membrane Permeable-Phenotype (%) [8]: 17% | Population Mitochondria Different-Phenotype (%) [8]: 8% | Population Mitotic Cells (%) [8]: 57% | Population Normal (%) [8]: 91% | Population Pyknosed Nuclei (%) [8]: 45% | Population Tubulin-Different-Phenotype (%) [8]: 85% | Total Cell Count [8]: 143 | Population Apoptotic (%) [9]: 48% | Population Fragmented Nuclei (%) [9]: 27% | Population Healthy Nuclei (%) [9]: 54% | Population Hoechst High Intensity Objects (%) [9]: 2% | Population Membrane Permeable-Phenotype (%) [9]: 1% | Population Mitochondria Different-Phenotype (%) [9]: 2% | Population Mitotic Cells (%) [9]: 52% | Population Normal (%) [9]: 97% | Population Pyknosed Nuclei (%) [9]: 18% | Population Tubulin-Different-Phenotype (%) [9]: 27% | Total Cell Count [9]: 141 | Population Apoptotic (%) [10]: 46% | Population Fragmented Nuclei (%) [10]: 35% | Population Hoechst High Intensity Objects (%) [10]: 7% | Population Membrane Permeable-Phenotype (%) [10]: 8% | Population Mitochondria Different-Phenotype (%) [10]: 8% | Population Mitotic Cells (%) [10]: 53% | Population Normal (%) [10]: 92% | Population Pyknosed Nuclei (%) [10]: 9% | Population Tubulin-Different-Phenotype (%) [10]: 73% | Total Cell Count [10]: 142 | Population Apoptotic (%) [11]: 61% | Population Fragmented Nuclei (%) [11]: 23% | Population Healthy Nuclei (%) [11]: 38% | Population Hoechst High Intensity Objects (%) [11]: 15% | Population Membrane Permeable-Phenotype (%) [11]: 0% | Population Mitochondria Different-Phenotype (%) [11]: 24% | Population Mitotic Cells (%) [11]: 38% | Population Normal (%) [11]: 84% | Population Pyknosed Nuclei (%) [11]: 37% | Population Tubulin-Different-Phenotype (%) [11]: 92% | Total Cell Count [11]: 153 | Population Apoptotic (%) [12]: 54% | Population Fragmented Nuclei (%) [12]: 34% | Population Healthy Nuclei (%) [12]: 37% | Population Hoechst High Intensity Objects (%) [12]: 10% | Population Membrane Permeable-Phenotype (%) [12]: 25% | Population Mitochondria Different-Phenotype (%) [12]: 8% | Population Mitotic Cells (%) [12]: 45% | Population Normal (%) [12]: 89% | Population Pyknosed Nuclei (%) [12]: 27% | Population Tubulin-Different-Phenotype (%) [12]: 87% | Total Cell Count [12]: 141

Cc1sc2c(c1C)C(c1ccc(Cl)cc1)=N[C@H](CC(=O)OC(C)(C)C)c1nnc(C)n1-2
Population Apoptotic (%) [1]: 43% | Population Fragmented Nuclei (%) [1]: 15% | Population Healthy Nuclei (%) [1]: 62% | Population Hoechst High Intensity Objects (%) [1]: 2% | Population Membrane Permeable-Phenotype (%) [1]: 0% | Population Mitochondria Different-Phenotype (%) [1]: 5% | Population Mitotic Cells (%) [1]: 56% | Population Normal (%) [1]: 97% | Population Pyknosed Nuclei (%) [1]: 22% | Population Tubulin-Different-Phenotype (%) [1]: 30% | Total Cell Count [1]: 180 | Population Apoptotic (%) [2]: 33% | Population Fragmented Nuclei (%) [2]: 26% | Population Healthy Nuclei (%) [2]: 51% | Population Hoechst High Intensity Objects (%) [2]: 5% | Population Membrane Permeable-Phenotype (%) [2]: 15% | Population Mitochondria Different-Phenotype (%) [2]: 10% | Population Mitotic Cells (%) [2]: 66% | Population Normal (%) [2]: 94% | Population Tubulin-Different-Phenotype (%) [2]: 46% | Total Cell Count [2]: 159 | Population Apoptotic (%) [3]: 43% | Population Fragmented Nuclei (%) [3]: 19% | Population Healthy Nuclei (%) [3]: 55% | Population Hoechst High Intensity Objects (%) [3]: 7% | Population Membrane Permeable-Phenotype (%) [3]: 0% | Population Mitochondria Different-Phenotype (%) [3]: 15% | Population Mitotic Cells (%) [3]: 56% | Population Normal (%) [3]: 92% | Population Pyknosed Nuclei (%) [3]: 25% | Population Tubulin-Different-Phenotype (%) [3]: 90% | Total Cell Count [3]: 128 | Population Apoptotic (%) [4]: 51% | Population Fragmented Nuclei (%) [4]: 30% | Population Healthy Nuclei (%) [4]: 39% | Population Hoechst High Intensity Objects (%) [4]: 5% | Population Membrane Permeable-Phenotype (%) [4]: 4% | Population Mitochondria Different-Phenotype (%) [4]: 20% | Population Mitotic Cells (%) [4]: 48% | Population Normal (%) [4]: 94% | Population Pyknosed Nuclei (%) [4]: 29% | Population Tubulin-Different-Phenotype (%) [4]: 95% | Total Cell Count [4]: 169 | Population Apoptotic (%) [5]: 82% | Population Fragmented Nuclei (%) [5]: 17% | Population Healthy Nuclei (%) [5]: 60% | Population Hoechst High Intensity Objects (%) [5]: 2% | Population Membrane Permeable-Phenotype (%) [5]: 0% | Population Mitochondria Different-Phenotype (%) [5]: 2% | Population Mitotic Cells (%) [5]: 17% | Population Normal (%) [5]: 97% | Population Pyknosed Nuclei (%) [5]: 21% | Population Tubulin-Different-Phenotype (%) [5]: 29% | Total Cell Count [5]: 186 | Population Apoptotic (%) [6]: 46% | Population Fragmented Nuclei (%) [6]: 29% | Population Healthy Nuclei (%) [6]: 50% | Population Hoechst High Intensity Objects (%) [6]: 6% | Population Membrane Permeable-Phenotype (%) [6]: 11% | Population Mitochondria Different-Phenotype (%) [6]: 5% | Population Mitotic Cells (%) [6]: 53% | Population Normal (%) [6]: 93% | Population Pyknosed Nuclei (%) [6]: 20% | Population Tubulin-Different-Phenotype (%) [6]: 51% | Total Cell Count [6]: 149 | Population Apoptotic (%) [7]: 75% | Population Fragmented Nuclei (%) [7]: 16% | Population Healthy Nuclei (%) [7]: 69% | Population Hoechst High Intensity Objects (%) [7]: 8% | Population Membrane Permeable-Phenotype (%) [7]: 2% | Population Mitochondria Different-Phenotype (%) [7]: 19% | Population Mitotic Cells (%) [7]: 25% | Population Normal (%) [7]: 91% | Population Pyknosed Nuclei (%) [7]: 14% | Population Tubulin-Different-Phenotype (%) [7]: 76% | Total Cell Count [7]: 123 | Population Apoptotic (%) [8]: 51% | Population Fragmented Nuclei (%) [8]: 26% | Population Healthy Nuclei (%) [8]: 45% | Population Hoechst High Intensity Objects (%) [8]: 4% | Population Membrane Permeable-Phenotype (%) [8]: 4% | Population Mitochondria Different-Phenotype (%) [8]: 26% | Population Mitotic Cells (%) [8]: 48% | Population Normal (%) [8]: 95% | Population Pyknosed Nuclei (%) [8]: 27% | Population Tubulin-Different-Phenotype (%) [8]: 87% | Total Cell Count [8]: 165 | Population Apoptotic (%) [9]: 63% | Population Fragmented Nuclei (%) [9]: 19% | Population Healthy Nuclei (%) [9]: 66% | Population Hoechst High Intensity Objects (%) [9]: 5% | Population Membrane Permeable-Phenotype (%) [9]: 0% | Population Mitochondria Different-Phenotype (%) [9]: 2% | Population Mitotic Cells (%) [9]: 36% | Population Normal (%) [9]: 94% | Population Pyknosed Nuclei (%) [9]: 13% | Population Tubulin-Different-Phenotype (%) [9]: 28% | Total Cell Count [9]: 170 | Population Apoptotic (%) [10]: 53% | Population Fragmented Nuclei (%) [10]: 29% | Population Healthy Nuclei (%) [10]: 49% | Population Membrane Permeable-Phenotype (%) [10]: 12% | Population Mitochondria Different-Phenotype (%) [10]: 10% | Population Mitotic Cells (%) [10]: 46% | Population Normal (%) [10]: 95% | Population Pyknosed Nuclei (%) [10]: 21% | Population Tubulin-Different-Phenotype (%) [10]: 69% | Total Cell Count [10]: 140 | Population Apoptotic (%) [11]: 50% | Population Fragmented Nuclei (%) [11]: 21% | Population Healthy Nuclei (%) [11]: 66% | Population Hoechst High Intensity Objects (%) [11]: 1% | Population Membrane Permeable-Phenotype (%) [11]: 1% | Population Mitochondria Different-Phenotype (%) [11]: 13% | Population Mitotic Cells (%) [11]: 50% | Population Normal (%) [11]: 98% | Population Pyknosed Nuclei (%) [11]: 12% | Population Tubulin-Different-Phenotype (%) [11]: 70% | Total Cell Count [11]: 134 | Population Apoptotic (%) [12]: 63% | Population Fragmented Nuclei (%) [12]: 35% | Population Healthy Nuclei (%) [12]: 51% | Population Membrane Permeable-Phenotype (%) [12]: 4% | Population Mitochondria Different-Phenotype (%) [12]: 9% | Population Mitotic Cells (%) [12]: 36% | Population Pyknosed Nuclei (%) [12]: 13% | Population Tubulin-Different-Phenotype (%) [12]: 88% | Total Cell Count [12]: 170

Reference: ChEMBL document CHEMBL5058577, “EUbOPEN Chemogenomics Library 2 (Multiplex)” (2022)
